Compound activity (PubChem BioAssay)
Xi reactivation: reactivates the inactive X chromosome in mouse fibroblasts; actives 0.055% (n = 360,000); activation, % at 7.58 µM; XiGFP mouse fibroblasts, % GFP-positive cells imaging, 3 d; cells co-treated with 5-aza-dC sensitizer; scaled so ellipticine positive control = 100%;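 active = mean normalized replicate activation at least 10% and every replicate at or above 10%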;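 also: 0% = median of on-plate neutral control wells and 100% = ellipticine 6 µM median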
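System: XiGFP fibroblasts, SV40-immortalized. Medium: DMEM plus 5-aza-dC sensitizer. Doses: single point. Timing: 3 d treatment, 15 min room-temperature fixation. Control set: ellipticine 6 µM.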
AF4-AF9 inh: inhibitors of human MLL-AF4/AF9 interaction; AlphaScreen, biotin-AF4 peptide binding to FLAG-AF9; inhibition, % at 10 µM; actives 0.47% (n = 350,000);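 active = every replicate reaching a set inhibition limit, whatever the replicate mean, cut at about 25% in these data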;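 also: 0% = plate neutral control median and 100% = total signal loss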
Target sequence (P42568 whole entry, looked up): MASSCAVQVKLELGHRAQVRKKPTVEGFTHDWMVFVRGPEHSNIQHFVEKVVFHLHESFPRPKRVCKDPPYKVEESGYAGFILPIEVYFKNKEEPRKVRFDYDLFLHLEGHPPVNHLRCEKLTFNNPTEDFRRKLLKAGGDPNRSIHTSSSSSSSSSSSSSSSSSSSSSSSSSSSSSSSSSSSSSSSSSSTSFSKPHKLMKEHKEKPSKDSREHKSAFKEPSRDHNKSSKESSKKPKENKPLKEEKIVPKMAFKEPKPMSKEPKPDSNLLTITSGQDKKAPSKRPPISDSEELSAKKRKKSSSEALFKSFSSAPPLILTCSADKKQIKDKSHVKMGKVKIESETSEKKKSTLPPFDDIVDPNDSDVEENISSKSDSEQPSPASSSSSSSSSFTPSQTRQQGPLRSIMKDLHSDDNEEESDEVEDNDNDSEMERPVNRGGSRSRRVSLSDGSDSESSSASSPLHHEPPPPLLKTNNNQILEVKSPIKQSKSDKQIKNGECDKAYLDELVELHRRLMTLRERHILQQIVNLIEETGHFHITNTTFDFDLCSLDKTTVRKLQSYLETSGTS
PAX8 inh HTS: lowers PAX8-driven luciferase in RMG-I cells. actives 1.2% (n = 360,000). RMG-I TPO-luciferase reporter, SteadyGlo, 24 h. inhibition, % at 12.6 µM. AID 652154;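 active = mean replicate inhibition at least 60% with every replicate also reaching 60%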;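 also: luciferase light reporting Pax8 driven TPO promoter activity; plate controls were median of neutral control wells for no effect and mitoxantrone controls for full effect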
EWS-Fli inh: blocks EWS/Fli oncoprotein-driven transcription. inhibition, % at 12.6 µM. AID 651661. actives 0.67% (n = 350,000). A673 NR0B1-luciferase reporter, viability-normalised;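 active = mean inhibition of at least 50% after viability correction, with every replicate also passing that limit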;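 also: firefly luciferase signal divided by Alamar Blue viability fluorescence both relative to DMSO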
GSIS activator: GLuc luminescence reporter in INS-1E cells, primary screen for activators of glucose-dependent secretion of insulin. INS-1E GLuc reporter insulin secretion, 2-3 h. activation, % at 16.6 µM. AID 743287. actives 0.61% (n = 370,000);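 active = lowest replicate activation of at least 40%, so every replicate reaches that level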;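 also: 0% = median of neutral control wells and 100% = median of IBMX positive control wells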
PGC1a acetyl inh: modulators of PGC1a acetylation; U2OS PGC1a acetylation, AlphaScreen anti-acetyl-lysine; with virally co-expressed GCN5 acetyltransferase; inhibition, % at 15.6 µM; actives 0.17% (n = 350,000);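 active = every replicate shows inhibition of at least 40%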;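 also: 0% = neutral control wells and 100% = positive control wells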
Numbers without * were called inactive; ? = inconclusive; / = no result shown; ! = repeats disagree. Most compounds without a hit are left out; they make up all but 2.1% or so of the library.

SMILES | Xi reactivation | AF4-AF9 inh | PAX8 inh HTS | EWS-Fli inh | GSIS activator | PGC1a acetyl inh
O=C1c2cccnc2C(=O)N1CO | / | / | / | / | / | 13
C[C@@H]1CN([C@@H](C)CO)C(=O)Cc2cc(NC(=O)Nc3ccc(C(F)(F)F)cc3)ccc2O[C@H]1CN(C)C(=O)NC1CCCCC1 | 0 | 5 | 80* | 39 | -11 | -9
CO[C@H]1CN(C)C(=O)c2cc(NC(=O)c3ccc(-c4ccccc4)cc3)ccc2OC[C@H](C)NC[C@@H]1C | 0 | 4 | 28 | 58* | 5 | -9
COc1cc(/C=N/NC(=O)c2ccc(O)cc2)ccc1OCC(=O)Nc1cccc([N+](=O)[O-])c1 | 0 | -23 | -59 | -65 | 30 | 52*
C=C1C(=O)OC2C1CCC(C)=C1C(=O)C3OC3(C)C12 (centres undefined) | / | -5 | / | 47 | 134* | -82
COc1cccc(NC(=O)c2oc3ccc(S(=O)(=O)N4CCOCC4)cc3c2C)c1 | 0 | 0 | -24 | 8 | 10 | 3
COc1ccc(Sc2ccccc2CN(C)C)cc1OC | / | / | / | / | / | -3
COCC(C)NC(=O)CCS(=O)(=O)c1nc(-c2ccc(OC)cc2)cc(C(F)(F)F)n1 (centres undefined) | / | / | / | / | / | -14
O=C(C[C@H]1CC[C@H]2[C@@H](COC[C@@H](O)CN2C(=O)Nc2ccccc2)O1)NCCc1ccncc1 | ? | 0 | -26 | -13 | 8 | -4
CCCC(=O)NC(NC(=S)Nc1ccc(N=Nc2ccccc2)cc1)C(Cl)(Cl)Cl (centres undefined) | 0 | 7 | 64* | 15 | / | /
CC(=O)Nc1ccc2c(c1)CC(=O)N(C)C[C@@H](C)[C@@H](CN(C)C(=O)OC(C)(C)C)O2 | 0 | / | / | / | -4 | /
CSCC(O)Cn1[nH]c(=O)c2cc(Cl)c(Cl)cc2c1=O (centres undefined) | 0 | -3 | 22 | -1 | -7 | 84*
O=C(c1ccccc1)c1cc2cc(Cl)ccc2[nH]1 | 0 | -1 | -90 | -76 | 41* | /
N#Cc1cccc(Oc2ccc(-c3cnc4ccccc4n3)cc2)c1C#N | 0 | / | -24 | / | 87* | /
Cc1cc(C)cc(NC(=O)c2ccc([N+](=O)[O-])o2)c1 | 0 | 2 | 75* | 17 | 1 | -247
C=CCOC(=O)[C@H]1[C@@H]2C(=O)O[C@@H](c3ccccc3)[C@@H](c3ccccc3)N2[C@@H](c2ccc(OCCOC(=O)[C@@H]3C[C@@H]4C(=O)N[C@@H](CC(C)C)C(=O)N4[C@@H]3c3ccc(O)cc3)cc2)[C@]12C(=O)Nc1ccc(I)cc12 | / | -2 | 14 | 1 | / | 11
CSc1nsc(SCC(=O)Nc2ccc(O)c(C(=O)O)c2)n1 | 0 | -5 | -9 | 12 | 40* | /
O=C(Cn1nc(CNc2ccc(Cl)cc2)[n+]2c1CCCCC2)c1ccccc1 | 0 | 12 | 17 | 0 | 0 | /
Cc1ccc(NC(=O)c2cc([N+](=O)[O-])ccc2N2CCOCC2)cc1S(=O)(=O)N1CCOCC1 | 0 | 6 | / | / | -32 | /
COc1ccc(C2=Nn3c(nnc3-c3ccncc3)SC2)cc1OC | / | / | / | / | 85* | 23
CC(/C=C1\SC(=O)N(CC(=O)Nc2ccc(O)cc2)C1=O)=C\c1ccccc1 | 0 | 7 | 87* | 12 | 2 | 6
O=C(C[C@@H]1C[C@H]2c3cc(NC(=O)C4CCOCC4)ccc3O[C@H]2[C@H](CO)O1)NCc1ccc(Oc2ccccc2)cc1 | 0 | 2 | 90* | 17 | 13 | -8
O=C(NC1CCCCCC1)C1c2ccccc2C(=O)N1Cc1ccco1 (centres undefined) | / | / | / | / | -9 | 10
C[C@H]1CN([C@@H](C)CO)S(=O)(=O)c2ccc(/C=C/c3ccccc3)cc2O[C@H]1CN(C)CC1CC1 | -1 | 29* | / | 23 | 7 | -21
C[C@H](CO)N1C[C@H](C)[C@H](CN(C)Cc2ccc3c(c2)OCO3)Oc2c(NS(C)(=O)=O)cccc2C1=O | 0 | -1 | -11 | / | 9 | 1
SMILES | Xi reactivation | AF4-AF9 inh | PAX8 inh HTS | EWS-Fli inh | GSIS activator | PGC1a acetyl inh
O=C(NC1CCCCC1)N[C@H]1C=C[C@H](CC(=O)N2CCOCC2)O[C@@H]1CO | 0 | -5 | / | / | 15 | 2
C[C@H](CO)N1C[C@H](C)[C@@H](CN(C)Cc2ccc(-c3ccccc3)cc2)Oc2c(NC(=O)c3ccc(-c4nccs4)cc3)cccc2C1=O | 0 | -2 | -5 | 4 | 3 | 11
CC(C)CCN1C(=O)c2cccc3c(N)ccc(c23)C1=O | 99* | -57 | -73 | -85 | -6 | -2
CN1Cc2c(N3CCOCC3)nc3sc(C(=O)c4ccc(Br)cc4)c(N)c3c2CC1(C)C | 1 | 30* | -28 | 19 | / | -83
CCC(=O)Nc1cccc(-c2ccc(N3CCC(C)CC3)nn2)c1 | 0 | 1 | 18 | / | -4 | /
COc1ccc(/C=C/C(=O)c2ccc([N+](=O)[O-])o2)cc1OC | 14* | 3 | 112* | 62* | -28 | /
O=C(C[C@@H]1CC[C@H](NC(=O)c2ccccn2)[C@H](CO)O1)NCc1cc(F)cc(F)c1 | 0 | 0 | -2 | 3 | 10 | -9
CCSc1ncc(Cl)c(C(=O)Nc2ccc(S(N)(=O)=O)cc2)n1 | 0 | -2 | 70* | 18 | 16 | 6
C/C=C/c1ccc([C@@H]2[C@H](CO)N(CC3CC3)C23CN(S(=O)(=O)CC)C3)cc1 | 0 | 2 | / | / | 5 | /
Cc1ccc2c(=O)cc(C(=O)NC3CCS(=O)(=O)C3)oc2c1C (centres undefined) | 0 | 0 | 3 | 2 | 42* | 7
CCN(CC)S(=O)(=O)c1cccc(NC(=O)Nc2cccc(C(F)(F)F)c2)c1 | / | / | 102* | / | / | 22
COC(=O)C1C(=O)NC(SC)=C(C#N)C1c1ccccc1 (centres undefined) | / | / | / | / | 40* | -10
COc1ccccc1S(=O)(=O)N(C)C[C@@H]1Oc2cc(C#CCC3CCCC3)ccc2S(=O)(=O)N([C@@H](C)CO)C[C@@H]1C | -1 | 1 | 76* | 10 | 8 | -5
C[C@@H]1CN([C@H](C)CO)C(=O)c2cc(NS(=O)(=O)c3ccc(F)cc3)ccc2O[C@@H](C)CCCCO[C@H]1CN(C)S(=O)(=O)c1ccc(Cl)cc1 | 0 | -8 | 98* | 8 | -3 | 2
